Series [1] has as its target D(1A) dopamine receptor (Homo sapiens) (UniProt P21728). In words: Positive allosteric modulation of D1R expressed in human SK-N-MC cells assessed as potentiation of DA-induced cAMP production pretreated with compound for 15 mins followed by dopamine addition measured after 15 mins by HTRF assay relative to control. To be noted: dose 0.1-10 µM, time 30.0 min. Type of series: functional, cell-based. Summed up: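 Human SK-N-MC neuroblastoma cells with endogenous D1R, seeded at 1×10^4 cells/well in Opti-MEM with 500 μM IBMX. Preincubated with 10 μM compound for 15 min at 25 °C, then dopamine concentration–response for 15 min at 25 °C. Lysed and cAMP read by HTRF. Change in dopamine Emax used; >20% potentiation taken as a potential PAM.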

Series [2] concerns Mus musculus. In words: Anti-parkinson activity in reserpine induced C57BL/6 mouse model assessed as decrease in locomotion at 100 to 400 mg/kg, ip measured for 60 mins. To be noted: dose 100-400 mg/kg. It counts as functional, organism-based. A digest of the protocol: (§1)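 Male C57BL/6 mice (22–25 g), n = 10/group, given reserpine 2.5 mg/kg sc (DMSO/saline). 20 h later dosed with vehicle or 30 mg/kg po (5% NMP + 5% solutol HS-15 + 90% saline), and/or L-DOPA 100 or 400 mg/kg ip plus carbidopa 100 mg/kg ip 30 min before recording. Placed in cage 15 min after the po dose. Total distance travelled over 60 min by video tracking.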

Series [3] is described as follows: Ratio of drug concentration in brain to plasma in BALB/c mouse plasma at 5 mg/kg, po administered as single dose measured 0.5 to 4 hrs. It counts as ADME, organism-based. To be noted: time 0.5-4 hrs. A digest of the protocol:
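Male BALB/c mice given a single oral dose of 5 mg/kg. Plasma, brain and CSF levels measured over time. Brain-to-plasma concentration ratios calculated between 0.5 and 4 h.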

A short description of series [4]: Toxicity in cocaine-induced hyperactive C57BL/6 mouse model assessed as hyperlocomotion at 1 mg/kg, ip pretreated for 15 mins followed by cocaine addition measured after 15 mins. Type of series: organism-based. To be noted: in vivo, 0.5 h, time 30 min. Summed up: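 Three-month-old male C57BL/6J mice, 8 per group, habituated to injections for 5 days. Given 1 mg/kg ip in sterile saline (20 mL/kg) 15 min before cocaine 20 mg/kg sc. Placed in a 50 cm open field 5 min after cocaine. Horizontal locomotion (total distance, cm) video-tracked in 2 min blocks over 30 min.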

The test system of series [5] is Mus musculus. The series is described as follows: Anti-parkinson activity in reserpine induced C57BL/6 mouse model assessed as decrease in locomotion at 30 mg/kg, po measured for 60 mins. It counts as functional, organism-based. A digest of the protocol:
as §1

Series [6] deals with Mus musculus. In words: Cognitive enhancing effect in C57BL/6J mouse assessed as ratio of novel to familiar at 1 mg/kg, ip by novel object recognition test. Type of series: functional, organism-based. To be noted: time 24-96 hrs. A digest of the protocol:
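Three-month-old male C57BL/6J mice, 8 per condition. After 5 min habituation to an empty 40 cm open field, given 1 mg/kg ip or vehicle (0.9% NaCl). 20 min later, 10 min acquisition with two identical objects. Later 10 min test sessions at 24 and 96 h. Nose/forepaw exploration scored. Discrimination ratio = (novel − familiar)/total exploration time.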

Where [7] appears, read: filed as positive allosteric modulator.

Active and inactive are the calls of the source. The rule behind the calls is not given here.

Sequence of D(1A) dopamine receptor (Homo sapiens) (P21728 whole entry): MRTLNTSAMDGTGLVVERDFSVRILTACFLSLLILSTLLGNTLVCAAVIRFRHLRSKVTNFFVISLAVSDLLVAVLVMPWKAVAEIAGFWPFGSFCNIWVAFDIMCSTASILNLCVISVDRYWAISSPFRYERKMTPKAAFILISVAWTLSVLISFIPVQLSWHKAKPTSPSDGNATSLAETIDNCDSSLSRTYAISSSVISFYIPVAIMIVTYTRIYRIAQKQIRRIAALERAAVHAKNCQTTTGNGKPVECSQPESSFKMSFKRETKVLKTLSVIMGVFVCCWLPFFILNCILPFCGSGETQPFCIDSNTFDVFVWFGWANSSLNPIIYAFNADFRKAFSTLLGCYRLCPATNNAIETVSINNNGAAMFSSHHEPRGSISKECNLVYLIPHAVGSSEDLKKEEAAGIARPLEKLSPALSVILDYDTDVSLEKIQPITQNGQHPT

As for `C[S+]([O-])c1ccc(-c2ccccc2OCF)cc1` (racemic), the maximum response (Emax) in series [1] (setting [7]) stood at 60%.

As for `O=Cc1cccc(-c2ccccc2OCF)c1`, the Emax in series [1] worked out at 23%.

As to `N[C@@H](Cc1ccc(O)c(O)c1)C(=O)O`, the result in the series with Mus musculus [2] was Active.

`O=Cc1cccc(-c2ccccc2OC(F)F)c1`: the maximum response (Emax) in series [1] was determined as 12%.

Take `O=C(O)c1ccc(-c2ccccc2OCF)cc1`: in series [1], the Emax turned out to be 7%.

For the compound `NS(=O)(=O)c1ccc(-c2ccccc2OCF)cc1`, the Emax in series [1] is 31%.

In the case of `CS(=N)(=O)c1ccc(-c2ncccc2OCF)cc1` (centres undefined), the maximal response (Emax) in series [1] stood at 1%.

Turning to `O=Cc1ccc(-c2cccc(OCF)c2)cc1`, the Emax in series [1] amounted to 25%.

Take `CNS(=O)(=O)c1ccc(-c2ccccc2OCF)cc1`: the maximal effect (Emax) in series [1] came to 38%.

On to `CS(=N)(=O)c1ccc(-c2ccccc2OCF)cc1Cl` (centres undefined), for which the maximal effect (Emax) in series [1] worked out at 12%.

As to `COC(=O)c1ccc(-c2ccccc2OCF)cc1`, the Emax in series [1] came out at 28%.

As to `O=Cc1ccc(-c2cccc(OC(F)F)c2)cc1`, the maximal response (Emax) in series [1] was 37%.

For the compound `O=Cc1ccc(-c2ccc(OCF)cc2)cc1`, the Emax in series [1] came out at 29%.

In the case of `CCS(=N)(=O)c1ccc(-c2ccccc2OCF)cc1` (centres undefined), the maximum response (Emax) in series [1] (setting [7]) is 54%.

On to `CC[S+]([O-])c1ccc(-c2ccccc2OCF)cc1` (centres undefined), for which the maximum response (Emax) in series [1] came to 16%.

With `CN=S(C)(=O)c1ccc(-c2ccccc2OCF)cc1` (centres undefined), the Emax in series [1] came to 30%.

Regarding `O=Cc1ccc(-c2ccccc2OC(F)F)cc1`, in series [1] (setting [7]), the maximal effect (Emax) came out at 45%.

For the compound `CS(=N)(=O)c1ccc(-c2ccccc2OCF)cc1` (racemic), in series [1] (setting [7]), the Emax was 55%. Moreover, in series [3], the concentration ratio (Kp) is 0.55. Besides, the Activity result in series [4] is “Non-Toxic”. For the same compound, the result in the series with Mus musculus [5], with Mus musculus [2] and in the series on Mus musculus [6] was Active.

On to `O=Cc1ccc(-c2ccccc2SC(F)F)cc1`, for which the Emax in series [1] (setting [7]) came out at 44%.

In the case of `NC(=O)c1ccc(-c2ccccc2OCF)cc1`, the Emax in series [1] was found to be 16%.

For `O=Cc1ccc(-c2ccccc2SCF)cc1`, the maximum response (Emax) in series [1] was 14%.

As for `CC(=O)c1ccc(-c2ccccc2OCF)cc1`, in series [1], the maximum response (Emax) amounted to 11%.

Regarding `O=Cc1ccc(-c2ccc(OC(F)F)cc2)cc1`, the Emax in series [1] came to 35%.

For `CS(=N)(=O)c1ccc(-c2ccccc2OCF)c(Cl)c1` (centres undefined), the maximal response (Emax) in series [1] was 20%.

(Values after ChEMBL document CHEMBL5113516, “2-(Fluoromethoxy)-4'-(S-methanesulfonimidoyl)-1,1'-biphenyl (UCM-1306), an Orally Bioavailable Positive Allosteric Modulator of the Human Dopamine D1 Receptor for Parkinson's Disease” (J Med Chem, 2022).)
